# Source: PubChem BioAssay (several laboratories)
# ANO1 block: blocks the mouse calcium-activated chloride channel TMEM16A | hit rate 1.2% among 310,000 | Q8BHY3 | normalized B-score (activity score, 25-100; higher = stronger inhibition) at 10 µM | HEK293 TMEM16A/YFP iodide influx fluorescence, ionomycin;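 active means ratio plate-corrected score three or more library SD toward inhibition, starting fluorescence score within five deviations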;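 further: score derived from kinetic fluorescence span divided by baseline fluorescence per well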
# CHT PAM: allosterically activates the human high affinity choline transporter. Q9GZV3. CHT-expressing cells, membrane potential dye, choline EC20; hits give high values; LV-AA mutant CHT in HEK293 cells. B-score at 10 µM. hit rate 0.49% among 310,000. AID 488977;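 active means initial fluorescence not abnormally high and integrated response B-score, plate-corrected, over 3 SD above library mean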
# Target sequence (Q9GZV3 whole entry, looked up): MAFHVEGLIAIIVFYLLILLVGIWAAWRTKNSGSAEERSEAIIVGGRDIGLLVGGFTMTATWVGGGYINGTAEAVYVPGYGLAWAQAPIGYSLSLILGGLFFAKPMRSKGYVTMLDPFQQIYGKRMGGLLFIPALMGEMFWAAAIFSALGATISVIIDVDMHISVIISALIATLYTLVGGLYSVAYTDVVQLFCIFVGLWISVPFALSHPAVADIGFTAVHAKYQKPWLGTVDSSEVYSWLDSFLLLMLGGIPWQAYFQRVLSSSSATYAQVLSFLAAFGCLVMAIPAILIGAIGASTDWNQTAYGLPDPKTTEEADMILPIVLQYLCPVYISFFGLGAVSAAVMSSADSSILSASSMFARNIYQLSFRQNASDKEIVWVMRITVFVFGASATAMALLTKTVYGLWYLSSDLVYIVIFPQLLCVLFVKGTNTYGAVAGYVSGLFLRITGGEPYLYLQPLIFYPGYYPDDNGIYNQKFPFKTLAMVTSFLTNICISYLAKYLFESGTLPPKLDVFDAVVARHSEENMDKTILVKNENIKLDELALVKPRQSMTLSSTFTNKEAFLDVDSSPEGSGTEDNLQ
# CHT inh: inhibitors of human choline transporter CHT | CHT-expressing cells, membrane potential dye, choline response; hits give low values | B-score at 10 µM | Q9GZV3 | hit rate 0.86% among 310,000 | AID 488975;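 active means B-score over 3 SD under the library average, and starting fluorescence ratio not unusually high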;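 further: choline stimulus applied at its EC90 after an EC20 pre-addition; B-score computed on integrated fluorescence ratio after choline addition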
# IMP-1 inhibitor: inhibitors of Pseudomonas aeruginosa IMP-1 metallo-beta-lactamase; purified IMP-1, nitrocefin hydrolysis, epi-absorbance fluorescence; inhibition, % at 5.6 µM; hit rate 0.45% among 290,000; AID 1556;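 active means inhibition above the mean plus 3 SD of all compounds in the same screening run, cut at about 4.5% in these data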;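 further: 0% = IMP-1 with DMSO and 100% = DMSO wells lacking enzyme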
#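 Test system: recombinant IMP-1 enzyme, purified / Medium: HEPES buffer pH 7.1 with ZnSO4 and Brij 35 / Doses: single dose, 5.6 µM / Times: 25 °C, 15 min preincubation, 25 min reaction / Detection: Epi-absorbance via hydrolysed-nitrocefin quenching of white-plate fluorescence, 480/530 nm, EDTA stop / Evaluation: percent inhibition from optical density relative to buffer-blank wells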
# VIM-2 inhibitor: blocks Pseudomonas aeruginosa VIM-2 metallo-beta-lactamase | inhibition, % at 5.6 µM | purified VIM-2, nitrocefin hydrolysis, epi-absorbance fluorescence | hit rate 0.89% among 290,000;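 active means inhibition above the mean of all tested compounds plus 3 SD, cutoff set per screening run, cut at about 7.5% in these data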;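 further: red hydrolysis product quenches plate fluorescence so inhibitors raise well fluorescence; 0% = enzyme with DMSO and 100% = DMSO without enzyme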
# TMEM16A act: activates or potentiates the mouse TMEM16A chloride channel | Q8BHY3 | HEK293 TMEM16A/YFP-H148Q/I152L, iodide quench fluorescence; hits give low values | B-score at 10 µM | hit rate 0.3% among 340,000;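 active means fluorescence-ratio B-score plate-corrected deviation score at least 3 library SD below zero, with starting fluorescence score within 5 deviations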;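 further: channel opened by trigger with iodide after compound preincubation; score built on the fluorescence ratio of max minus min over baseline; more negative score means more quench and so TMEM16A activation or potentiation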
# CHT inh conf: human CHT inhibition, confirmatory screen | CHT-expressing cells, choline membrane potential dye; LV-to-AA substituted CHT, HEK293 cells | shares compounds with CHT inh | hit rate 70% among 2,400 | CHT activity remaining % of control (hits give low values), % at 10 µM;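 active means choline transporter activity left, mean of duplicates at 10 µM, below buffer-only control mean minus 3 SD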;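 further: depolarization triggered by choline at its EC90 following an EC20 pre-addition; 0% = hemicholinium-3 full block and 100% = buffer-only control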
# HEK293 CHT ctr: CHT inhibitor counter-screen hit in parental HEK293 cells | shares compounds with CHT inh | membrane potential dye, choline response; active = decrease or increase beyond buffer ±3SD | hit rate 4% among 2,400 | membrane potential ratio readout (active if shifted either direction beyond buffer ±3SD; no single direction) at 10 µM | AID 493222;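 further: parental cells lack the transporter so any hit is non-specific; ratio is peak minus trough fluorescence over baseline after EC90 choline challenge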
# Numbers without * were called inactive; i = inactive; . = no result shown. An excerpt weighted towards active compounds, which were near 3.4% of everything screened.
SMILES,ANO1 block,CHT PAM,CHT inh,IMP-1 inhibitor,VIM-2 inhibitor,TMEM16A act,CHT inh conf,HEK293 CHT ctr
O=C(NC1=NCCS1)C1CCN(S(=O)(=O)c2ccccc2C(F)(F)F)CC1,.,.,.,.,.,i,.,.
C=CCn1cc(C(=O)NCCCN(CC)CC)c(=O)c2cc(S(=O)(=O)N3CCC(C)CC3)ccc21,i,i,-8.56*,-1.8,0.5,i,25.7%*,i
COc1cccc(-c2nn(C)c3sc(C(=O)N4CCOCC4)cc23)c1,i,i,i,-0.8,5.9,i,.,.
CCN(CC)CCNC(=O)COc1ccc(OC)cc1,i,i,i,-0.8,-2.6,i,.,.
CN1CCN(c2oc(-c3ccccc3)nc2S(=O)(=O)c2ccc(Br)cc2)CC1,i,i,i,0.5,0.4,i,.,.
C/C(=N\N=C(N)N)c1ccc(Cl)cc1Cl,i,i,-7.47*,-1.2,0.3,i,15.8%*,i
CC(C)(C)OC(=O)NCCCCCc1nnc(SCC(N)=O)o1,i,i,-6.32*,-5.0,-3.0,i,i,i
COc1ccc(S(=O)(=O)N2CCCCCC2)cc1C(=O)NCc1ccc(C)cc1,.,.,.,.,.,i,.,.
CCOCCCNS(=O)(=O)c1ccc(NC(=O)c2ccc([N+](=O)[O-])cc2Cl)cc1,i,i,-10.3*,-2.9,-0.6,i,-5.7%*,i
CCN(CC)C(=O)N1CCN(S(=O)(=O)c2ccc(C)c(C)c2)CC1,i,i,-7.36*,-1.8,-3.8,i,36.5%*,i
COc1ccc2c(c1)[nH]c1c(=O)n(CCN(C)C)cnc12,i,i,i,-2.8,-0.2,i,.,.
Clc1c(-c2nnc3n2CCCCC3)sc2ccccc12,i,i,-5.27*,-1.2,2.7,i,36.0%*,-8.49*
COc1cc(/C=C2/C(=O)NN(c3ccc(C)c(Cl)c3)C2=O)cc([N+](=O)[O-])c1O,i,i,i,-6.3,-7.4,i,.,.
Cc1[nH]c(C)c(S(=O)(=O)Nc2cccc(Cl)c2C)c1C(=O)N1CCCCC1,i,i,i,-2.4,-1.2,i,.,.
COc1cc(/C=C2\SC(=Nc3ccccc3OC)NC2=O)ccc1O,i,i,-5.39*,-4.8,2.6,i,i,i
CCCn1nc(NS(=O)(=O)c2cccc3nonc23)c2cc3cccc(C)c3nc21,100*,i,-6.27*,1.6,-0.9,i,54.4%*,i
CC1CCCN(CCCNC(=O)c2nn(C)c3c2CSc2ccccc2-3)C1 (configuration not stated),i,i,-6.15*,1.4,6.8,i,23.4%*,i
O=S(=O)(c1ccc(F)c(F)c1)N1CCN(CCc2ccccc2)CC1,i,i,-6.77*,1.3,0.7,i,53.8%*,i
CC(C)[C@H](NS(=O)(=O)c1cccc(Cl)c1)C(=O)OCC(=O)NC(=O)CN1CCCC1=O,.,.,.,.,.,i,.,.
Cc1nc2nc(-c3ccco3)nn2c(C)c1Cl,i,i,i,-3.2,3.0,i,.,.
CCCCNC(=S)Nc1ccc([N+](=O)[O-])cc1,100*,i,-9.25*,-2.3,-4.1,i,34.7%*,i
CCN(CC)S(=O)(=O)c1cccc(NC(=O)CNc2cccc(S(=O)(=O)N3CCOCC3)c2)c1,i,i,i,.,.,i,.,.
CC(=O)Nc1ccc(NC(=O)c2ccccc2S(=O)(=O)c2ccc([N+](=O)[O-])cc2)cc1,i,i,i,-1.5,-2.8,i,.,.
CCOc1ccc(C(=O)C(C)OC(=O)c2nc(Cl)ccc2Cl)cc1 (configuration not stated),i,i,i,.,.,i,.,.
O=C(Nc1nc(-c2cccs2)c(C(=O)C(F)(F)F)s1)c1ccco1,i,i,-5.22*,0.9,0.7,i,i,i
SMILES,ANO1 block,CHT PAM,CHT inh,IMP-1 inhibitor,VIM-2 inhibitor,TMEM16A act,CHT inh conf,HEK293 CHT ctr
CCOC(=O)N1CCN(c2ccnc3cc(Cl)ccc23)CC1,i,i,i,-2.8,-2.0,i,.,.
COc1ccc2c(c1)CCCC21NC(=O)N(CC(=O)c2cc(F)ccc2F)C1=O (configuration not stated),.,.,.,.,.,i,.,.
CC1CCCCN1CCCNC(=O)c1nn(C)c2c1CSc1ccccc1-2 (configuration not stated),i,i,-7.56*,-0.5,5.9,i,8.6%*,i
CN(C)S(=O)(=O)c1cccc(NC(=O)CSc2cccc3cccnc23)c1,i,i,i,-2.7,-3.4,i,.,.
CCCc1cc(=O)[nH]c(SCC(=O)c2cc(C)n(CC(F)(F)F)c2C)n1,i,i,-6.25*,-3.1,-3.3,i,i,i
CC(C)Cc1nnc(NC(=O)c2ccc3c(=O)n4c(nc3c2)CCC4)s1,i,i,i,-0.9,0.8,i,.,.
CC(CNC(=O)c1ccc(OC2CCN(Cc3ccccn3)CC2)cc1)c1ccccc1 (configuration not stated),i,i,-11.9*,0.0,-5.3,i,10.4%*,i
O=C(NC1CCCCC1)c1ccc(OC2CCN(Cc3ccccn3)CC2)cc1,i,i,-12.9*,-0.3,-1.8,i,-6.3%*,i
Cc1nc(SCC(=O)NC(=O)NC2CCCCC2)nc(C)c1C,i,i,-10.6*,-0.1,-0.4,i,3.3%*,i
N#C/C(=C(/O)c1ccccc1F)c1nc2cc(C(F)(F)F)ccc2s1,i,i,-5.55*,-1.7,-1.5,i,48.1%*,i
Nc1ncc(Br)cc1S(=O)(=O)Nc1cc(C(F)(F)F)cc(C(F)(F)F)c1,100*,i,-11.5*,1.9,-4.4,-5.04*,28.6%*,i
COc1ccc(NC(=O)c2cccc(S(=O)(=O)N3CCCCCC3)c2)cc1,i,i,i,-3.3,-2.9,i,.,.
Cc1noc(C)c1COc1ccccc1C(=O)NNC(=O)C(C)Oc1ccccc1F (configuration not stated),i,i,i,.,.,i,.,.
COc1ccc(-n2c(SCC(=O)C(C)(C)C)nc3c(sc(=S)n3-c3ccccc3)c2=O)c(OC)c1,i,i,i,-0.7,-1.7,i,.,.
